This note sets out measurements from ChEMBL document CHEMBL1153991, “Anthranilamide-based N,N-dialkylbenzamidines as potent and orally bioavailable factor Xa inhibitors: P4 SAR” (Bioorg Med Chem Lett, 2009).

One data set concerns Plasma. Nature of the data set: Anticoagulant activity in human plasma assessed as concentration required to double the thrombin generation time. In kind it is functional.
Data set [1] can be described thus: Oral bioavailability in rat. It is filed as ADME, organism-based. The conditions noted are these: in vivo.
Data set [2] is described as follows: Volume of distribution in rat. In kind it is ADME, organism-based. The note with it: in vivo.
Data set [3] can be described thus: Inhibition of trypsin.
A further data set concerns the target Coagulation factor X (Homo sapiens, UniProt P00742). Nature of the data set: Inhibition of Factor 10a.
A further data set has as its target Plasminogen (Homo sapiens, UniProt P00747). Description: Inhibition of plasmin.
The target of data set [4] is Vitamin K-dependent protein C (Homo sapiens) (UniProt P04070). Description: Inhibition of activated protein C.
Data set [5] concerns the target Tissue-type plasminogen activator (Homo sapiens, UniProt P00750). Description: Inhibition of tissue plasminogen activator.
Another data set addresses Prothrombin (Homo sapiens, UniProt P00734). Nature of the data set: Inhibition of thrombin.
Data set [6] in a line: Inhibition of kallikrein.
A short description of data set [7]: Oral bioavailability in Beagle dog at 0.5 mg/kg. It is filed as ADME, organism-based, Canis lupus familiaris. The conditions noted are these: in vivo. The procedure, abridged:
(§1)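 Beagle dogs dosed 0.1 mg/kg IV and 0.5 mg/kg PO. Derived PK parameters: F (%), t1/2 (h), CL (mL/min/kg), Vd (L/kg).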

The nature of data set [8]: Oral bioavailability in Sprague-Dawley rat at 6 mg/kg. It is filed as ADME, organism-based. The note with it: in vivo. Put shortly:
(§2)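 Sprague–Dawley rats dosed 0.4 mg/kg IV and 6 mg/kg PO. Derived PK parameters: F (%), t1/2 (h), CL (mL/min/kg), Vd (L/kg).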

Data set [9] is described as follows: Volume of distribution in Sprague-Dawley rat at 0.4 mg/kg, iv and 6 mg/kg, po. The conditions noted are these: in vivo. In kind it is ADME, organism-based. Put shortly: as §2
Data set [10] can be described thus: Half life in Sprague-Dawley rat at 0.4 mg/kg, iv and 6 mg/kg, po. It is filed as ADME, organism-based. The conditions noted are these: in vivo. The procedure, abridged:
as §2

Data set [11] is described as follows: Half life in Beagle dog at 0.1 mg/kg, iv and 0.5 mg/kg, po. The conditions noted are these: in vivo.
Data set [12] in a line: Volume of distribution in Beagle dog at 0.1 mg/kg, iv and 0.5 mg/kg, po. In kind it is ADME, organism-based, Canis lupus familiaris. The conditions noted are these: in vivo. The procedure, abridged:
as §1

A short description of data set [13]: Clearance in Beagle dog at 0.1 mg/kg, iv and 0.5 mg/kg, po. The conditions noted are these: in vivo. In kind it is ADME, organism-based, Canis lupus familiaris. The procedure, abridged: as §1
Data set [14] is described as follows: Clearance in Sprague-Dawley rat at 0.4 mg/kg, iv and 6 mg/kg, po. In kind it is ADME, organism-based. The conditions noted are these: in vivo. The procedure, abridged: as §2
Data set [15] in a line: Protein binding in human plasma. In kind it is ADME, cell-free. The conditions noted are these: read-out: PB (converted). The procedure, abridged: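 Plasma protein binding measured by ultrafiltration. Working solution added 1/100 to EDTA human plasma to a final 10 µM, incubated 37 °C for 30 min. Triplicate aliquots were centrifuged through filter devices for 25 min at 32 °C. Filtrate was mixed with acetonitrile containing internal standard and quantified by LC/MS/MS against standards prepared in ultrafiltered plasma.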

Sequence of Coagulation factor X (P00742 41-179 limits assumed): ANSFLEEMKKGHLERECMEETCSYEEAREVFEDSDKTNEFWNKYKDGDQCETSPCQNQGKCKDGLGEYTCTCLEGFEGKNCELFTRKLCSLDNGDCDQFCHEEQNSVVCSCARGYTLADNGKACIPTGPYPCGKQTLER
Sequence of Coagulation factor X (P00742 235-488 limits assumed): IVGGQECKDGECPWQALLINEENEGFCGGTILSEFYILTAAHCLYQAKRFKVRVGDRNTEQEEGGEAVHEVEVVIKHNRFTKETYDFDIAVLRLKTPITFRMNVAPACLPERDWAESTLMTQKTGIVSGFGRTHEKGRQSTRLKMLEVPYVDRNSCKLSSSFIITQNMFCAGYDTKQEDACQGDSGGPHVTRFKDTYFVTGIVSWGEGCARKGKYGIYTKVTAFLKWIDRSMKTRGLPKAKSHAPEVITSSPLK
Sequence of Tissue-type plasminogen activator (P00750 whole entry): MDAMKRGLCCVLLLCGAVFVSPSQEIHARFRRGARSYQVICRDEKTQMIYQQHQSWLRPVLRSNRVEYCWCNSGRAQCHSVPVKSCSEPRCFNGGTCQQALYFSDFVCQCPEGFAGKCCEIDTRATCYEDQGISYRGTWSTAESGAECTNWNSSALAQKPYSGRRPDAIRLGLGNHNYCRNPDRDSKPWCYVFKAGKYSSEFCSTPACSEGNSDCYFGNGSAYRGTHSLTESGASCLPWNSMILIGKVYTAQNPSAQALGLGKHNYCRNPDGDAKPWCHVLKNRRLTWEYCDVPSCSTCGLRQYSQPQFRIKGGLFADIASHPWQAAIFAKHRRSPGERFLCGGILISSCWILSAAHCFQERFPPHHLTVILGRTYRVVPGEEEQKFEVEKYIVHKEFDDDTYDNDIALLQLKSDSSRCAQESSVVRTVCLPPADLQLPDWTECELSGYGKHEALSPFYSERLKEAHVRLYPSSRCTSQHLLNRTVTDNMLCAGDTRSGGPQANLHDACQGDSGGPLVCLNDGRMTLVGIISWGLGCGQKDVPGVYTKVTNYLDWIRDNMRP
Sequence of Plasminogen (P00747 97-580 limits assumed): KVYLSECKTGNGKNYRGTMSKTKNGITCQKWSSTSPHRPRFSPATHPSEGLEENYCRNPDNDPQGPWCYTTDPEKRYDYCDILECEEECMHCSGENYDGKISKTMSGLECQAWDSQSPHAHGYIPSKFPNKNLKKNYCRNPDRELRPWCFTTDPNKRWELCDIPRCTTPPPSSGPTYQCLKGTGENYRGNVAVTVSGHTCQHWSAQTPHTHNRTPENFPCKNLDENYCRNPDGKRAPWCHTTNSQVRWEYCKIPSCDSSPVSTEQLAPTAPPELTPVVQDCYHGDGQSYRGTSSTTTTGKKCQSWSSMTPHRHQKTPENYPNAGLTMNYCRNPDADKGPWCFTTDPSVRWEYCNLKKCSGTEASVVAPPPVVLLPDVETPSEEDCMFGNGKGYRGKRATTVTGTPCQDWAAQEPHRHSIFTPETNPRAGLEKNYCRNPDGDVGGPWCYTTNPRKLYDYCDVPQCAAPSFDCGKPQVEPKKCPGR
Sequence of Plasminogen (P00747 581-810 limits assumed): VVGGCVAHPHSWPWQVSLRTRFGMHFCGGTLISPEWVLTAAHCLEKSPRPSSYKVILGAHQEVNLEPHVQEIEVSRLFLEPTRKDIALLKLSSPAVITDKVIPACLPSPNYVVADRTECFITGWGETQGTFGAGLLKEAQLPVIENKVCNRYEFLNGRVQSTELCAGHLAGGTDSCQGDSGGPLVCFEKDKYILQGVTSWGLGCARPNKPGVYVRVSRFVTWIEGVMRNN

The term bioavailability denotes the share of a dose that reaches the circulation, judged against a reference dose that is usually intravenous. Read a high bioavailability as much systemic uptake. For the compound `N=C1NCCN1Cc1ccc(C(=O)Nc2ccc(Cl)cc2C(=O)Nc2ccc(Cl)cn2)cc1`, the Activity with Plasma turned out to be 0.58 µM. The bioavailability in [1] is less than 1%.
The like results for `NS(=O)(=O)c1ccccc1-c1ccc(C(=O)Nc2ccccc2C(=O)Nc2ccc(Cl)cn2)cc1` were, in that order, more than 5 µM and 35%.
For `N=C1OCCN1Cc1ccc(C(=O)Nc2ccc(Cl)cc2C(=O)Nc2ccc(Cl)cn2)cc1`, the Activity in the data set on Plasma turned out to be 0.56 µM. The Vd in data set [2] turned out to be 13.6 L/kg.
In general, IC50 refers to the point on the concentration scale where inhibition reaches its midpoint. Low readings indicate greater potency in that assay, high ones weaker potency in that assay. For `N=C(N)c1ccc(C(=O)Nc2ccccc2C(=O)Nc2ccc(Cl)cn2)cc1`, the IC50 was more than 10000 nM in data set [3]; 4 nM on Coagulation factor X; more than 10000 nM on Plasminogen; more than 10000 nM in [4]; more than 10000 nM in [5]; more than 10000 nM on Prothrombin. Further, it took 4900 nM to reach half-maximal inhibition in [6] (IC50). For the same compound, in [1], the bioavailability is less than 5%.
Consider `CONC(=N)c1ccc(C(=O)Nc2ccccc2C(=O)Nc2ccc(Cl)cn2)cc1`, for which the IC50 at Coagulation factor X worked out at 290 nM. That is a sub-micromolar value.
At Coagulation factor X, `N=C(NN)c1ccc(C(=O)Nc2ccccc2C(=O)Nc2ccc(Cl)cn2)cc1` displayed an IC50 of 25 nM.
On the same count and under the same terms, next, `CN(C)NC(=N)c1ccc(C(=O)Nc2ccccc2C(=O)Nc2ccc(Cl)cn2)cc1`: 30 nM.
The same measure, in the same setting: next, `N=C(c1ccc(C(=O)Nc2ccccc2C(=O)Nc2ccc(Cl)cn2)cc1)N1CCS(=O)(=O)CC1`: 256 nM.
On Coagulation factor X, `N=C(c1ccc(C(=O)Nc2ccccc2C(=O)Nc2ccc(Cl)cn2)cc1)N1CCOCC1` yielded an IC50 of 7 nM.
As to `N=C(c1ccc(C(=O)Nc2ccccc2C(=O)Nc2ccc(Cl)cn2)cc1)N1CCSCC1`, the IC50 against Coagulation factor X stood at 12 nM.
On Coagulation factor X, `CN1CCN(C(=N)c2ccc(C(=O)Nc3ccccc3C(=O)Nc3ccc(Cl)cn3)cc2)CC1` displayed an IC50 of 714 nM.
By half-life is commonly meant the time needed for the level to fall by half in the phase considered. A lower half-life goes with rapid decline. For the compound `CN1CCN=C1c1ccc(C(=O)Nc2ccccc2C(=O)Nc2ccc(Cl)cn2)cc1`, the results for the bioavailability in data set [7] and in data set [8] were 50% and 22%, respectively. In the data set with Plasma, the Activity is 1.1 µM. The compound also came in with an IC50 against Coagulation factor X of 20 nM. For the same compound, the Vd in data set [9] is 3.7 L/kg; in data set [12], 9.2 L/kg. Besides, the half-life in data set [10] is more than 6 h; in [11], 2.2 h. The clearance in data set [13] was found to be 49.6 mL/min/kg; in data set [14], 7.1 mL/min/kg. The fraction unbound in data set [15] is 0.18.
For the compound `CCN1CCN=C1c1ccc(C(=O)Nc2ccccc2C(=O)Nc2ccc(Cl)cn2)cc1`, the IC50 against Coagulation factor X worked out at 64 nM. That is a double-digit nanomolar value.
On the same count and under the same terms, the value for `O=C(Nc1ccccc1C(=O)Nc1ccc(Cl)cn1)c1ccc(C2=NCCCN2)cc1` was 226 nM.
In turn, `CN(C)C(=N)c1ccc(C(=O)Nc2ccccc2C(=O)Nc2ccc(Cl)cn2)cc1` registered a bioavailability in data set [7] of 69%. In addition, the Activity in the data set on Plasma worked out at 0.54 µM. Further, the Vd was 6.3 L/kg in [9] and 13.7 L/kg in data set [12]. Besides, the figures for the half-life in [10] and in data set [11] were 4.3 h and 3.5 h, respectively. Also, the clearance is 45.7 mL/min/kg in data set [13] and 16.8 mL/min/kg in data set [14]. The fraction unbound in [15] is 0.27.
In turn, `CN1CCCN=C1c1ccc(C(=O)Nc2ccccc2C(=O)Nc2ccc(Cl)cn2)cc1` displayed an IC50 against Coagulation factor X of 78 nM. This counts as double-digit nanomolar.
The same measure, in the same setting: next, `CCN(C)C(=N)c1ccc(C(=O)Nc2ccccc2C(=O)Nc2ccc(Cl)cn2)cc1`: 6 nM; `N=C(c1ccc(C(=O)Nc2ccccc2C(=O)Nc2ccc(Cl)cn2)cc1)N1CCCC1`: 8 nM.
The same measure, in the same setting: next, `CCN(CC)C(=N)c1ccc(C(=O)Nc2ccccc2C(=O)Nc2ccc(Cl)cn2)cc1`: 10 nM; `CCNC(=N)c1ccc(C(=O)Nc2ccccc2C(=O)Nc2ccc(Cl)cn2)cc1`: 93 nM; `N=C(c1ccc(C(=O)Nc2ccccc2C(=O)Nc2ccc(Cl)cn2)cc1)N1CCC1`: 8 nM.
Same read-out and setting: the value for `N=C(c1ccc(C(=O)Nc2ccccc2C(=O)Nc2ccc(Cl)cn2)cc1)N1CCNCC1` was 38 nM.
With `N=C(c1ccc(C(=O)Nc2ccccc2C(=O)Nc2ccc(Cl)cn2)cc1)N1CCCCC1`, the Activity in the data set with Plasma was 0.36 µM. The IC50 against Coagulation factor X came to 3 nM. Moreover, in data set [8], the bioavailability is 18%. For the same compound, the Vd in [9] stood at 16.7 L/kg. Besides, in data set [10], the half-life is 6 h. In [14], the clearance was determined as 32.2 mL/min/kg. The fraction unbound in [15] is 0.11.
`N=C(NO)c1ccc(C(=O)Nc2ccccc2C(=O)Nc2ccc(Cl)cn2)cc1` came in with an IC50 against Coagulation factor X of 35 nM.
Still for that read-out and setting: next, `O=C(Nc1ccccc1C(=O)Nc1ccc(Cl)cn1)c1ccc(C2=NCCN2)cc1`: 316 nM.
On Coagulation factor X, `CCCN(C)C(=N)c1ccc(C(=O)Nc2ccccc2C(=O)Nc2ccc(Cl)cn2)cc1` registered an IC50 of 9 nM.
Take `CNC(=N)c1ccc(C(=O)Nc2ccccc2C(=O)Nc2ccc(Cl)cn2)cc1`: the IC50 at Coagulation factor X worked out at 23 nM.
